How the values were obtained:
[1] = target: T1, Prostaglandin D2 receptor (Homo sapiens, UniProt Q13258); assay: Antagonist activity at prostanoid DP1 receptor; assay type: functional
T1 sequence (Q13258 whole entry): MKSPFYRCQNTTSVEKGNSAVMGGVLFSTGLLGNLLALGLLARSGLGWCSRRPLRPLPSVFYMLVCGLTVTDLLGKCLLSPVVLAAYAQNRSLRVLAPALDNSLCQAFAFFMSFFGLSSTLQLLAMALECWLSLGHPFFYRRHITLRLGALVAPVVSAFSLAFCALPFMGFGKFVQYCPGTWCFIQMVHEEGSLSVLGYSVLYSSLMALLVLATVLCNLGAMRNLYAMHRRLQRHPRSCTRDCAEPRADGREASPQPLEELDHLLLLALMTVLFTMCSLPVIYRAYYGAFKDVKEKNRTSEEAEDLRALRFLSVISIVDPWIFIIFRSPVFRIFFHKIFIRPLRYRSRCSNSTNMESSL

Thromboxane A2 receptor = target: T2, Thromboxane A2 receptor (Homo sapiens, UniProt P21731); assay: Antagonist activity at prostanoid TP receptor; assay type: functional
T2 sequence (P21731 whole entry): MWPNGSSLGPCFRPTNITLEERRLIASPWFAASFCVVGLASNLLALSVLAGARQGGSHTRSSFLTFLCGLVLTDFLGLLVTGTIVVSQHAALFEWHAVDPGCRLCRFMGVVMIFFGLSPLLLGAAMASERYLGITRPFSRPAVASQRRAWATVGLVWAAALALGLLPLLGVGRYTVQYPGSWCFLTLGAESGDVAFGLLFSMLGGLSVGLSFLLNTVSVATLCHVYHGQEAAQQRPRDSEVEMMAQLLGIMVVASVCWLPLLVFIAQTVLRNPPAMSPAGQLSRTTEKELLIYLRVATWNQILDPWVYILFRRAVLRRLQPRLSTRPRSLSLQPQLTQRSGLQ

[2] = target: T3, Prostaglandin E2 receptor EP1 subtype (Homo sapiens, UniProt P34995); assay: Binding affinity to prostanoid receptor EP1 receptor
T3 sequence (P34995 whole entry): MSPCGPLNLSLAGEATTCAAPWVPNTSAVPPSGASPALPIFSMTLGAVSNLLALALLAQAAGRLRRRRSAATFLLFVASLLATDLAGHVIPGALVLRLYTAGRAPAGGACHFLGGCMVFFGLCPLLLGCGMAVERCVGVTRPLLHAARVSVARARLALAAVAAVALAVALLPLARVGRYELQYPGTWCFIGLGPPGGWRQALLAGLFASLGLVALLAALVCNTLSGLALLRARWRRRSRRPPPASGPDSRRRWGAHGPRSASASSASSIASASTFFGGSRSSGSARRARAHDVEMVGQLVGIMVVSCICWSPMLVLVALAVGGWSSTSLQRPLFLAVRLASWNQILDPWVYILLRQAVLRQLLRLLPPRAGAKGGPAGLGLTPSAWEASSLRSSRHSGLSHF

[3] = target: Prostaglandin E2 receptor EP2 subtype (Homo sapiens, UniProt P43116); assay: Binding affinity to prostanoid receptor EP2 receptor
[4] = target: T4, Prostaglandin E2 receptor EP3 subtype (Homo sapiens, UniProt P43115); assay: Binding affinity to prostanoid receptor EP3 receptor
T4 sequence (P43115 whole entry): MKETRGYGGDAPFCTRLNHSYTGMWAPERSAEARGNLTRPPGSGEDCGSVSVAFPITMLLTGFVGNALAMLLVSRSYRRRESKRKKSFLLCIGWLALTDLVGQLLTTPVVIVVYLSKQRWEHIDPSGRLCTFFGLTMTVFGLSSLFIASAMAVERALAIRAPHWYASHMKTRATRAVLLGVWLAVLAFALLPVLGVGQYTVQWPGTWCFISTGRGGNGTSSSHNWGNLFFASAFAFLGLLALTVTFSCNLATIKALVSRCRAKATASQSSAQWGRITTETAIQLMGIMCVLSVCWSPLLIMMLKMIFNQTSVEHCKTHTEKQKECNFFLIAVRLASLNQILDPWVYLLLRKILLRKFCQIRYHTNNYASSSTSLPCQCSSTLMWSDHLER

[5] = target: Prostaglandin E2 receptor EP4 subtype (Homo sapiens, UniProt P35408); assay: Binding affinity to prostanoid receptor EP4 receptor
[6] = target: Prostaglandin F2-alpha receptor (Homo sapiens, UniProt P43088); assay: Binding affinity to prostanoid receptor FP receptor
Prostacyclin receptor = Prostacyclin receptor (Homo sapiens, UniProt P43119); assay: Binding affinity to prostanoid receptor IP receptor
[7] = Selectivity ratio of Ki for prostanoid DP1 receptor to Ki for prostanoid EP3 receptor
[8] = target: T1, Prostaglandin D2 receptor; assay: Antagonist activity at prostanoid DP1 receptor in human platelet assessed as inhibition of PGD2 induced accumulation of cAMP; assay type: functional
Summary of the method: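 Human platelet-rich plasma; cAMP accumulation induced by PGD₂, measured with antagonist present; IC₅₀ reported.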

Homo sapiens = species: Homo sapiens; assay: Selectivity ratio of IC50 for prostanoid DP1 receptor to IC50 for TP receptor in human platelet
Summary of the method: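 Ratio of IC₅₀ values from two human platelet-rich plasma assays: PGD₂-induced cAMP accumulation (DP1) and U46619-induced platelet aggregation (TP).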

[9] = Chemical stability of compound in 0.01N HCl after 6 hrs; assay type: physicochemical; conditions: read-out: Stability
Summary of the method: (§1)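 Compound incubated in 0.01 N HCl at 37 °C; percent of compound recovered after 2 h or 6 h.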

[10] = Chemical stability of compound in 0.01N HCl after 2 hrs; assay type: physicochemical; conditions: read-out: Stability; summary of the method: as §1

Sequence of Prostaglandin E2 receptor EP4 subtype (P35408 whole entry): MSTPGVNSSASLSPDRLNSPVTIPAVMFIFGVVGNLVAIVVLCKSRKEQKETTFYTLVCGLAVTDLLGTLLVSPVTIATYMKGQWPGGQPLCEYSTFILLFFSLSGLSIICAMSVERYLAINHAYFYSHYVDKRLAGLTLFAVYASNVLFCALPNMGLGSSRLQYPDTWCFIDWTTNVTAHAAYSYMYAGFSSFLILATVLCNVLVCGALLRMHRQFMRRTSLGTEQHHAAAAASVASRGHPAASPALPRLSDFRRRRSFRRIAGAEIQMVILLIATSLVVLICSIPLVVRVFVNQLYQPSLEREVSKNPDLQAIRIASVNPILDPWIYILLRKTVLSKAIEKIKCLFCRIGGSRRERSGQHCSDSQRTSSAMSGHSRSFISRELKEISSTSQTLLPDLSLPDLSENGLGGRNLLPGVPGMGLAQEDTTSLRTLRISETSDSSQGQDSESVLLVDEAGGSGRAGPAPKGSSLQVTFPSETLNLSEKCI
Sequence of Prostaglandin F2-alpha receptor (P43088 whole entry): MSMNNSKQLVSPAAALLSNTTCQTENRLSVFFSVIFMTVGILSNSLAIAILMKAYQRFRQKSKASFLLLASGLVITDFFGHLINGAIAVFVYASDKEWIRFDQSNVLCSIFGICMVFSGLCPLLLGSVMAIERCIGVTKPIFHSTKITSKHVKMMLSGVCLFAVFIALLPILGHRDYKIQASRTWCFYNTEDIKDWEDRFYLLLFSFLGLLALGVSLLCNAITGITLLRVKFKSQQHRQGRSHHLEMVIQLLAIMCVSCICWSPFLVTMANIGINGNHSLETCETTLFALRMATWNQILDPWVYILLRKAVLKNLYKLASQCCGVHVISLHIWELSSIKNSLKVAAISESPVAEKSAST
Sequence of Prostacyclin receptor (P43119 whole entry): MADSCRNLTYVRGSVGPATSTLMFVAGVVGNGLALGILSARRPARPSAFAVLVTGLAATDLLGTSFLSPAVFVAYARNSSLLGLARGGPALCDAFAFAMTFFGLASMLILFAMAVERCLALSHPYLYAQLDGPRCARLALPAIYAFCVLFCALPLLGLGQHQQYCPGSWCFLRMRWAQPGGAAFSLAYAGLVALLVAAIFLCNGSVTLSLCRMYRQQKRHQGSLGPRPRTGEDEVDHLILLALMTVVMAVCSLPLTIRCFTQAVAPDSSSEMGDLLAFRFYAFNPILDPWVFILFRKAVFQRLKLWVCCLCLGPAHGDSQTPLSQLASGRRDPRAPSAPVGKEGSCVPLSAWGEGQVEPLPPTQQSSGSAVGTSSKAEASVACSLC
Sequence of Prostaglandin E2 receptor EP2 subtype (P43116 whole entry): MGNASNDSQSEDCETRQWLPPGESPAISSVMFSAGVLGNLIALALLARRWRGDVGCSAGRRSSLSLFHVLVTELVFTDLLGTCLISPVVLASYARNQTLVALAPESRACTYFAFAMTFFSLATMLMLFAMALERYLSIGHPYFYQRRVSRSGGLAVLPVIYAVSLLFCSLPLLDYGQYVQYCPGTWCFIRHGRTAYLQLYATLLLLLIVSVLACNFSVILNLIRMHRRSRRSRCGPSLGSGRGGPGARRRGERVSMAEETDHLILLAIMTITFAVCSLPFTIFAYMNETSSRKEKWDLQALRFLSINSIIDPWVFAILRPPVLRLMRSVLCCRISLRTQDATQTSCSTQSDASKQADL

Row | Structure (SMILES) | Ki [1] [nM] | Ki (Thromboxane A2 receptor) [nM] | also measured
1 | C[C@@H](c1ccc(Cl)cc1F)n1c2c(c3cc(F)cc(S(C)(=O)=O)c31)CCC[C@@H]2CC(=O)O | 0.41 | 270 | –
2 | C[C@@H](c1ccccc1)n1c2c(c3cc(F)cc(S(C)(=O)=O)c31)CCC[C@@H]2CC(=O)O | 0.36 | 362 | –
3 | CC(c1ccc(Cl)cc1)n1c2c(c3cc(F)cc(S(C)(=O)=O)c31)CCCC2CC(=O)O (single isomer, unassigned; fast eluting) | 12 | – | –
4 | CS(=O)(=O)c1cc(F)cc2c3c(n([C@H](c4ccc(Cl)cc4)C(F)F)c12)[C@@H](CC(=O)O)CCC3 | 0.36 | 130 | –
5 | CC(c1ccc(Cl)cc1)n1c2c(c3cc(F)cc(S(C)(=O)=O)c31)CCCC2CC(=O)O (single isomer, unassigned; slow-eluting) | 1.3 | – | –
6 | CS(=O)(=O)c1cc(F)cc2c3c(n(Cc4ccc(Cl)cc4)c12)C(CC(=O)O)CCC3 (racemic) | 0.89 | 2.51 | –
7 | C[C@@H](c1cccc(Cl)c1)n1c2c(c3cc(F)cc(S(C)(=O)=O)c31)CCC[C@@H]2CC(=O)O | 0.31 | 292 | –
8 | C[C@@H](c1ccc(Br)cc1)n1c2c(c3cc(F)cc(S(C)(=O)=O)c31)CCC[C@@H]2CC(=O)O | 0.38 | 106 | –
9 | CS(=O)(=O)c1cc(F)cc2c3c(n([C@@H](CF)c4ccc(Cl)cc4)c12)[C@@H](CC(=O)O)CCC3 | 0.39 | 138 | –
10 | C[C@@H](c1ccc(C(F)(F)F)cc1)n1c2c(c3cc(F)cc(S(C)(=O)=O)c31)CCC[C@@H]2CC(=O)O | 0.43 | 338 | Ki [2]: 4590 nM; Ki [3]: 2270 nM; Ki [4]: 830 nM; Ki [5]: 6610 nM; Ki [6]: 4320 nM; Ki (Prostacyclin receptor): 15500 nM; Ratio [7]: 1900; IC50 [8]: 2.5 nM; Ratio (Homo sapiens): 7760; remaining at 6 h [9]: 99.6%
11 | C[C@@H](c1ccc(Cl)c(Cl)c1)n1c2c(c3cc(F)cc(S(C)(=O)=O)c31)CCC[C@@H]2CC(=O)O | 0.33 | 112 | –
12 | C[C@@H](c1ccc(S(C)(=O)=O)cc1)n1c2c(c3cc(F)cc(S(C)(=O)=O)c31)CCC[C@@H]2CC(=O)O | 16.5 | 1480 | –
13 | C[C@@H](c1ccc(Cl)c(F)c1)n1c2c(c3cc(F)cc(S(C)(=O)=O)c31)CCC[C@@H]2CC(=O)O | 0.38 | 200 | –
14 | C[C@@H](c1ccc(F)cc1)n1c2c(c3cc(F)cc(S(C)(=O)=O)c31)CCC[C@@H]2CC(=O)O | 0.33 | 100 | –
15 | C[C@@H](c1ccc(C#N)cc1)n1c2c(c3cc(F)cc(S(C)(=O)=O)c31)CCC[C@@H]2CC(=O)O | 0.51 | 93 | –
16 | C[C@@H](c1ccc(Cl)cc1)n1c2c(c3cc(F)cc(S(C)(=O)=O)c31)CCC[C@@H]2CC(=O)O | 0.75 | 184 | remaining at 2 h [10]: 79%

— ChEMBL document CHEMBL1287728, “Potent and highly selective DP1 antagonists with 2,3,4,9-tetrahydro-1H-carbazole as pharmacophore” (Bioorg Med Chem Lett, 2010)
